Published values pooled from the literature.
Protocols differ between the studies behind these lines.
Target: 5-hydroxytryptamine receptor 7 (HTR7, Homo sapiens, UniProt P34969)
Technique: radioligand

CC1(CCN2CCc3ccccc3C2)Cc2cc(Cl)ccc2C1=O (racemic)
Ki (ligand displacement): 2.1 nM

CNc1nc2cc(OCCCCN3CCC(c4cccc(Cl)c4Cl)CC3)ccc2s1
Ki (cell-free assay): 95 nM

CN1CCN(CCCN2c3ccccc3Sc3ccc(C(F)(F)F)cc32)CC1
Ki (ligand displacement; cell membranes): 497 nM

O=C1c2ccccc2CCN1CCCCN1CCN(c2cccc(Cl)c2Cl)CC1
Ki (ligand displacement): 21 nM

Cc1nc2sccn2c(=O)c1CCN1CCC(=C(c2ccc(F)cc2)c2ccc(F)cc2)CC1
Ki (ligand displacement; cell membranes): 468 nM

O=C(CCCN1CCCN(c2ccc(Cl)cc2)CC1)c1ccc(F)cc1
Ki (ligand displacement): 78 nM

CCc1nc2cc(OCCCCN3CCC(c4cccc(Cl)c4Cl)CC3)ccc2s1
Ki (cell-free assay): 160 nM

CCCCN1CCC(COC(=O)c2ccc(N)c(OCF)c2)CC1
Ki (cell-free assay): > 10000 nM
